Consider one compound from ChEMBL document CHEMBL5674890, “Selective inhibition of CBP/p300 HAT by A-485 results in suppression of lipogenesis and hepatic gluconeogenesis” (Cell Death Dis, 2020).

Each structure is given as a SMILES string. Calls of active or inactive are those of the source. No cut-off for these calls is given here.

Test [1] relates to Mus musculus. The test is described as follows: Anti-obesity activity in 16 hrs fasted C57BL/6 mouse supplemented with normal chow diet assessed as decrease in blood glucose level at 20 mg/kg/day, ip administered for 1 week measured after 15 mins by intraperitoneal glucose tolerance test. It is filed as functional, organism-based. The note with it: time 1.0 weeks. Put shortly:
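Male C57BL/6 mice on normal chow, 8 weeks old, given 20 mg·kg−1·day−1 ip daily for 7 days. After 16 h fasting, glucose 2 g/kg body weight ip; blood glucose read during the test. Mean ± SEM, n = 5–9; t test or ANOVA, P < 0.05.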

In test [2] the test system is Mus musculus. The test is described as follows: Anti-obesity activity in 6 hrs fasted C57BL/6 mouse supplemented with normal chow diet assessed as effect on insulin sensitivity at 20 mg/kg/day, ip administered for 1 week measured by insulin tolerance test. It is filed as functional, organism-based. The note with it: time 1.0 weeks. A digest of the protocol: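 Insulin tolerance test in normal-chow male C57BL/6 mice (8 weeks), after 7 days of ip dosing at 20 mg·kg−1·day−1. 6 h fast, then insulin 0.75 UI/kg body weight ip; blood glucose followed. Mean ± SEM, n = 5–9.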

Test [3] relates to Mus musculus. Nature of the test: Anti-obesity activity in C57BL/6 mouse supplemented with high fat diet assessed as decrease in body weight at 20 mg/kg/day, ip administered for 1 week. In kind it is functional, organism-based. As to conditions: time 1.0 weeks. A digest of the protocol:
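Male C57BL/6 mice fed high-fat diet for 14 weeks from 5 weeks of age, then ip 20 mg·kg−1·day−1 for 7 days. Body weight, EchoMRI lean/fat mass, and random or 16 h-fasted blood glucose recorded, as the line states.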

Test [4] has as its system Mus musculus. The test is described as follows: Inhibition of lipogenesis in C57BL/6 mouse supplemented with high-fat diet assessed as decrease in weight of inguinal white adipose tissue (iWAT) at 20 mg/kg/day, ip administered for 1 week. In kind it is functional, organism-based. As to conditions: time 1.0 weeks. Put shortly:
(§1)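 Male C57BL/6 mice were fed high-fat diet for 14 weeks from 5 weeks of age, then injected ip with 20 mg·kg−1·day−1 for 7 days or given vehicle. Epididymal and inguinal WAT were weighed, examined by H&E, and analysed. Transcripts were measured by Trizol/SYBR Green RT-qPCR; proteins by western blot. n = 5–9; mean ± SEM.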

Test [5] relates to Mus musculus. The test is described as follows: Inhibition of lipogenesis in C57BL/6 mouse supplemented with high-fat diet assessed as decrease in gross size of WAT at 20 mg/kg/day, ip administered for 1 week. It is filed as functional, organism-based. As to conditions: time 1.0 weeks. Put shortly:
as §1

In test [6] the test system is Mus musculus. The test is described as follows: Inhibition of lipogenesis in C57BL/6 mouse supplemented with high-fat diet assessed as decrease in SCD1 mRNA expression at 20 mg/kg/day, ip administered for 1 week measured by RT-qPCR assay. It is filed as functional, organism-based. The note with it: time 1.0 weeks. A digest of the protocol: as §1
Test [7] has as its system Mus musculus. The test is described as follows: Inhibition of lipogenesis in C57BL/6 mouse supplemented with high-fat diet assessed as decrease in DGAT2 mRNA expression at 20 mg/kg/day, ip administered for 1 week measured by RT-qPCR assay. As to conditions: time 1.0 weeks. It is filed as functional, organism-based. A digest of the protocol:
as §1

Test [8] has as its system Mus musculus. The test is described as follows: Inhibition of lipogenesis in C57BL/6 mouse supplemented with high-fat diet assessed as decrease in ChREBP mRNA expression at 20 mg/kg/day, ip administered for 1 week measured by RT-qPCR assay. It is filed as functional, organism-based. As to conditions: time 1.0 weeks. Put shortly: as §1
The subject of test [9] is Mus musculus. The test is described as follows: Inhibition of lipogenesis in C57BL/6 mouse supplemented with high-fat diet assessed as decrease in SREBP-1c mRNA expression at 20 mg/kg/day, ip administered for 1 week measured by RT-qPCR assay. It is filed as functional, organism-based. As to conditions: time 1.0 weeks. A digest of the protocol:
as §1

In test [10] the test system is Mus musculus. The test is described as follows: Inhibition of lipogenesis in C57BL/6 mouse supplemented with normal chow diet assessed as decrease in ACC mRNA expression at 20 mg/kg/day, ip administered for 1 week measured by RT-qPCR assay. It is filed as functional, organism-based. The note with it: time 1.0 weeks. Put shortly:
(§2)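 Eight-week-old male C57BL/6 mice on normal chow were given 20 mg·kg−1·day−1 ip daily for 7 days or vehicle. Epididymal WAT was collected. Lipogenic, adipogenic and fatty-acid-oxidation transcripts were quantified by Trizol extraction and SYBR Green RT-qPCR. FAS, ACC, PPARγ and C/EBPα protein were assessed by western blot. n = 5–9; mean ± SEM.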

Test [11] deals with Mus musculus. Nature of the test: Inhibition of lipogenesis in C57BL/6 mouse supplemented with normal chow diet assessed as effect on CPT1alpha mRNA expression at 20 mg/kg/day, ip administered for 1 week measured by RT-qPCR assay. In kind it is functional, organism-based. As to conditions: time 1.0 weeks. Put shortly: as §2
The subject of test [12] is Mus musculus. Nature of the test: Inhibition of lipogenesis in C57BL/6 mouse supplemented with normal chow diet assessed as decrease in FABP4 mRNA expression at 20 mg/kg/day, ip administered for 1 week measured measured by RT-qPCR assay. The note with it: time 1.0 weeks. It is filed as functional, organism-based. A digest of the protocol: as §2
Test [13] concerns Mus musculus. The test is described as follows: Inhibition of lipogenesis in C57BL/6 mouse supplemented with high-fat diet assessed as decrease in PPARgamma mRNA expression at 20 mg/kg/day, ip administered for 1 week measured measured by RT-qPCR assay. The note with it: time 1.0 weeks. It is filed as functional, organism-based. A digest of the protocol: as §1
For test [14], the system named is Mus musculus. The test is described as follows: Inhibition of lipogenesis in C57BL/6 mouse supplemented with normal chow diet assessed as decrease in C/EBPalpha mRNA expression at 20 mg/kg/day, ip administered for 1 week measured measured by RT-qPCR assay. In kind it is functional, organism-based. As to conditions: time 1.0 weeks. A digest of the protocol:
as §2

The test system of test [15] is Adipocyte. The test is described as follows: Inhibition of lipogenesis in mouse adipocytes isolated stromal vascular cells assessed as decrease in ACC mRNA expression measured after 24 hrs by RT-qPCR assay. It is filed as functional, cell-based. A digest of the protocol: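 Stromal vascular cells came from collagenase-digested inguinal WAT of C57BL/6 mice and were grown in DMEM/F12 with 10% FBS. At confluence, differentiation used insulin 5 μg/ml, dexamethasone 1 μM and IBMX 0.5 mM for 48 h, then insulin alone for 6 days. Fully differentiated day-8 adipocytes were exposed to A-485 for 24 h. Transcripts were quantified by RT-qPCR.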

In test [16] the test system is Adipocyte. The test is described as follows: Inhibition of lipogenesis in mouse adipocytes isolated stromal vascular cells assessed as decrease in PPARgamma protein expression measured after 24 hrs by western blot analysis. It is filed as functional, cell-based.
Test [17] deals with Hepatocyte. The test is described as follows: Inhibition of glucogenesis in mouse primary hepatocytes stimulated with 100 uM 8-Br-cAMP assessed as effect on pCREB protein expression at 3 uM measured after 1 hr by western blot analysis. It is filed as functional, cell-based. A digest of the protocol: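 Primary hepatocytes from C57BL/6 mice, isolated by two-step perfusion, were co-treated with 3 μM A-485 and 100 μM 8-Br-cAMP for 1 h. Phospho-CREB, phospho-AMPK and phospho-TORC2 were detected by western blot of cell lysates. Three independent experiments; mean ± SEM.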

For test [18], the species on record is Mus musculus. Nature of the test: Inhibition of glucogenesis in mouse assessed as decrease in hepatic C/EBPalpha protein expression measured by western blot analysis. In kind it is functional, organism-based. A digest of the protocol:
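Livers from vehicle- or treated mice (ip 20 mg·kg−1·day−1 for 7 days) homogenized in lysis buffer; FOXO1 and C/EBPα analysed by western blot.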

The target in test [19] is T1, CREB-binding protein/Histone acetyltransferase p300 (Homo sapiens) (UniProt Q09472+Q92793). Nature of the test: Inhibition of CBP/p300 in mouse primary hepatocytes stimulated with 100 uM 8-Br-cAMP assessed as decrease in FOXO1 abundance in cytoplasm at 3 uM. The note with it: Primary hepatocyte. It is filed as cell-based. A digest of the protocol: (§3)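 Primary mouse hepatocytes treated with 3 μM compound and 100 μM 8-Br-cAMP. Nuclear and cytoplasmic fractions separated with a commercial kit; FOXO1 detected by western blot.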

Test [20] addresses T1, CREB-binding protein/Histone acetyltransferase p300 (Homo sapiens). The test is described as follows: Inhibition of CBP/p300 in mouse primary hepatocytes stimulated with 100 uM 8-Br-cAMP assessed as decrease in FOXO1 abundance in nucleus at 3 uM. As to conditions: Primary hepatocyte. In kind it is cell-based. Put shortly: as §3
Test [21] has as its system Hepatocyte. Nature of the test: Inhibition of glucogenesis in mouse primary hepatocytes stimulated with 100 uM 8-Br-cAMP assessed as decrease in FBP mRNA expression at 3 uM measured after 8 hrs by RT-qPCR assay.

T1 sequence (Q09472 whole entry, looked up): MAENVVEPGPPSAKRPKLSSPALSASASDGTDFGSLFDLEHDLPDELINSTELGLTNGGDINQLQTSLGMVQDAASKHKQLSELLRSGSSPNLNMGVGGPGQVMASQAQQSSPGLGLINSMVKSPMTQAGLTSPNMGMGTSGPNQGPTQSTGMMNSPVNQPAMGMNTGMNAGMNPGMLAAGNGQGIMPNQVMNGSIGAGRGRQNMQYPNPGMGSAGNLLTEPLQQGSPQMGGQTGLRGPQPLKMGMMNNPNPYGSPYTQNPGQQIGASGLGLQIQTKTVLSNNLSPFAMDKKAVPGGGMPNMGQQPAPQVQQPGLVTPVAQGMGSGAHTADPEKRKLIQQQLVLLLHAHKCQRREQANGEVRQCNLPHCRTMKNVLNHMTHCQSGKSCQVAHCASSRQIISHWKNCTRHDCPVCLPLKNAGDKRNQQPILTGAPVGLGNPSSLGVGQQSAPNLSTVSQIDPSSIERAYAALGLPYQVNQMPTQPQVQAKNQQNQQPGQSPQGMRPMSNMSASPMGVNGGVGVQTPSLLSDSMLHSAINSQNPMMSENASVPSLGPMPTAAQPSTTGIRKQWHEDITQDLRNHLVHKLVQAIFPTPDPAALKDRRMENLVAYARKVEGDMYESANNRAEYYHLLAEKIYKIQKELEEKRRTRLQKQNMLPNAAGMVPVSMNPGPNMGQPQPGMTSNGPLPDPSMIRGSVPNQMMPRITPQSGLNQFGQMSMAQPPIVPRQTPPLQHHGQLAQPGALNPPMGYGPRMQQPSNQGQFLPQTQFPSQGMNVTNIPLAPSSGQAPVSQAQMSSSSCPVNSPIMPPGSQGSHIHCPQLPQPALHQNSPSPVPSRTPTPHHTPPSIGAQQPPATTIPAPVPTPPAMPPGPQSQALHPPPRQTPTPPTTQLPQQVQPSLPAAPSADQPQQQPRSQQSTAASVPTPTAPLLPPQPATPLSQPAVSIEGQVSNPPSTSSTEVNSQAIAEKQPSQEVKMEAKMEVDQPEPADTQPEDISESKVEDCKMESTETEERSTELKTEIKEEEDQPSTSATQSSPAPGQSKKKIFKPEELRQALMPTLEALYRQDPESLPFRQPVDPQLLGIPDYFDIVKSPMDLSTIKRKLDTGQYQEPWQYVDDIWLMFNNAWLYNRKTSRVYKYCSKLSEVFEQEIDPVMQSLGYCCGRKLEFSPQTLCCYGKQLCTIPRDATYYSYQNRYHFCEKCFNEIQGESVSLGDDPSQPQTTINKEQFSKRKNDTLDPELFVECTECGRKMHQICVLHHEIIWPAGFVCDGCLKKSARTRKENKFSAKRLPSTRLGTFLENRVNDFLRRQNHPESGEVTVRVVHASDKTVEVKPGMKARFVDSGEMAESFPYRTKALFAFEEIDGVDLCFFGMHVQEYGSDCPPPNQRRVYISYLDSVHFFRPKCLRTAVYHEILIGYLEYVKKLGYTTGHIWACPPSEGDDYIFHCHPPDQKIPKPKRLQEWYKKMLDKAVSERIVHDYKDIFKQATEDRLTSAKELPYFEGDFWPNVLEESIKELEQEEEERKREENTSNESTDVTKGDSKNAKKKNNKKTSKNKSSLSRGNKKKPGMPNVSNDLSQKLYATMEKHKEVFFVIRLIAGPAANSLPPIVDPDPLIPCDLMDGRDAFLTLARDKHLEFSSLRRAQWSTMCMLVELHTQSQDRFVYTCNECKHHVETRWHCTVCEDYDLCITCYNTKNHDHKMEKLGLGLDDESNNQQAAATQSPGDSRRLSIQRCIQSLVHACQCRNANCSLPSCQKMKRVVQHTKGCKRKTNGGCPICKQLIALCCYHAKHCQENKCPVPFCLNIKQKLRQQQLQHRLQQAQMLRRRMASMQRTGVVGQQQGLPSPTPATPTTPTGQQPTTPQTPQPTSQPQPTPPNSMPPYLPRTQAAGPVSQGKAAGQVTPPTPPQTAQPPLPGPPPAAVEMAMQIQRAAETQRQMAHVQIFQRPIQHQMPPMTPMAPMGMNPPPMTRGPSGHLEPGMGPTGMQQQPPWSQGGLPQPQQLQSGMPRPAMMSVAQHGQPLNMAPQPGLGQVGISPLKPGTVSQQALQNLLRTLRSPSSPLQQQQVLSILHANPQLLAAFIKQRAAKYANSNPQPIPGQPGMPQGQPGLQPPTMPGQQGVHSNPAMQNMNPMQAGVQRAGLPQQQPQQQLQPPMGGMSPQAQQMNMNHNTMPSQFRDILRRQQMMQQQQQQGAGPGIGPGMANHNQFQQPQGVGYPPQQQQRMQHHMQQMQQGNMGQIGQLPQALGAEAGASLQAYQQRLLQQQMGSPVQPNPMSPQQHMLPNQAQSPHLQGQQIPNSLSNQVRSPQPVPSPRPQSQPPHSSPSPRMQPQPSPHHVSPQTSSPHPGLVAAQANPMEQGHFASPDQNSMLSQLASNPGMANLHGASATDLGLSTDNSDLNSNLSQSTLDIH
T1 sequence (Q92793 whole entry, looked up): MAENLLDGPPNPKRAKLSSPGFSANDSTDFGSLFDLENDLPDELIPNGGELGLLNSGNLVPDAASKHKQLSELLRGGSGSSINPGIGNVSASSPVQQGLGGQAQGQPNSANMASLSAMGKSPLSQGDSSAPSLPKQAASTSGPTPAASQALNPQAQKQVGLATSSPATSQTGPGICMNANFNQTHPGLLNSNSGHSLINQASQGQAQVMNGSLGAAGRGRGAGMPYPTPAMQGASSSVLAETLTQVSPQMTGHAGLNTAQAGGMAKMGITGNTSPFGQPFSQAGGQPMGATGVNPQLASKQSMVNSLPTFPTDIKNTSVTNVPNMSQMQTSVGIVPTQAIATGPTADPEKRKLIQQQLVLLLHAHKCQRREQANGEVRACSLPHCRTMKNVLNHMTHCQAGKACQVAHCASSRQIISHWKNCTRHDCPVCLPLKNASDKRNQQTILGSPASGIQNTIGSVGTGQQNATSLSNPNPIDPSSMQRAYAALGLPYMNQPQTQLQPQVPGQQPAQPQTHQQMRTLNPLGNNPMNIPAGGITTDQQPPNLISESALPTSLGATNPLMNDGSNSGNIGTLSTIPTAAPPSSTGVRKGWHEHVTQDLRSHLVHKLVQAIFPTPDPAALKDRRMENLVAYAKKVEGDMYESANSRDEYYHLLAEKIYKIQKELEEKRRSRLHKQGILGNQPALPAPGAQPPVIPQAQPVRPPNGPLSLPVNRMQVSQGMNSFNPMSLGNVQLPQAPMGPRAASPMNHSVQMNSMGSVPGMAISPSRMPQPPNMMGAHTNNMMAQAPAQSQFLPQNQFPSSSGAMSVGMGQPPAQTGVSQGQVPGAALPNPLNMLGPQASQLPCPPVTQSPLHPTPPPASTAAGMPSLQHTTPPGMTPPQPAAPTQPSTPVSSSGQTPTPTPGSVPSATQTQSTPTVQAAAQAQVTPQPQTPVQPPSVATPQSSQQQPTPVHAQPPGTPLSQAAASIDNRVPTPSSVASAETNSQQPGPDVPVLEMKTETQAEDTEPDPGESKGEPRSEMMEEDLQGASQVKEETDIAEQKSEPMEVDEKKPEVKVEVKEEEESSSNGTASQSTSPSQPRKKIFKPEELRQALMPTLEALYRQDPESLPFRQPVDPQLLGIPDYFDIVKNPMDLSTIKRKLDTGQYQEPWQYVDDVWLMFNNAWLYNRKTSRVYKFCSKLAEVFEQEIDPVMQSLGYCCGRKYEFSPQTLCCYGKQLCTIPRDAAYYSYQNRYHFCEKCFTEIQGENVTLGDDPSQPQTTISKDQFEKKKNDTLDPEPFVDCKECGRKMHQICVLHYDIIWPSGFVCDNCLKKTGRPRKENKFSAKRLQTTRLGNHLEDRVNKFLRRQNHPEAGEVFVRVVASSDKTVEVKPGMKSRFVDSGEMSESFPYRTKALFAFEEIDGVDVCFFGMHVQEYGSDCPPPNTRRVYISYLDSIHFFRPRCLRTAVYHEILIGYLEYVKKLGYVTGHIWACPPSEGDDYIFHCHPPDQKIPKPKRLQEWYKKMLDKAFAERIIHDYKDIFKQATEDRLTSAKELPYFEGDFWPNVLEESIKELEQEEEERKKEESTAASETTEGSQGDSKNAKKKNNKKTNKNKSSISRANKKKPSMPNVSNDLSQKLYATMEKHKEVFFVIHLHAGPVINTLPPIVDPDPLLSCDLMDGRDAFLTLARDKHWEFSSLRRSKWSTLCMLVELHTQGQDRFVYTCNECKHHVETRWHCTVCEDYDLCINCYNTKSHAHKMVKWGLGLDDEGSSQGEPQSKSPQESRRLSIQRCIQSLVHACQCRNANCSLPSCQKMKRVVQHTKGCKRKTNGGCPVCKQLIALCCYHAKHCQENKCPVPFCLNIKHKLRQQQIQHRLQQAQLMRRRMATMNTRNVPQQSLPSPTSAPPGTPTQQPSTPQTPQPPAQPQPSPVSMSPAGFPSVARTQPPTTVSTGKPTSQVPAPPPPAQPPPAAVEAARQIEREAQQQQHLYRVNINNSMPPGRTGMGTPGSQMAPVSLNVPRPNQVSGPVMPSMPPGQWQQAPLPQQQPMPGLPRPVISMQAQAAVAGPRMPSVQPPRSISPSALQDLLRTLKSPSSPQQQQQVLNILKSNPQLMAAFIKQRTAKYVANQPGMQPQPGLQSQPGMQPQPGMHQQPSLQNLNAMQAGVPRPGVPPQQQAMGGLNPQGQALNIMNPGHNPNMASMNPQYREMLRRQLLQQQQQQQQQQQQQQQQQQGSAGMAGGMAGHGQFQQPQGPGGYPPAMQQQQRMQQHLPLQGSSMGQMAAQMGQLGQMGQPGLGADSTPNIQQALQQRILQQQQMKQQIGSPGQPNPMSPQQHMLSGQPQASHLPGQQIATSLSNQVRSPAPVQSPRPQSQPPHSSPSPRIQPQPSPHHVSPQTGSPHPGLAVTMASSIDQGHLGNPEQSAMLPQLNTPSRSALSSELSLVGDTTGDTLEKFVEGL

For `CNC(=O)Nc1ccc2c(c1)CCS21OC(=O)N(CC(=O)N(Cc2ccc(F)cc2)[C@@H](C)C(F)(F)F)C1=O` (stereo partly specified), the outcome with Mus musculus [1] and in the test with Mus musculus [3] was Active. For the same compound, the result with Mus musculus [2] was inactive. In addition, the inhibition entry in the test on Mus musculus [4], with Mus musculus [5], in the test with Mus musculus [6], in the test on Mus musculus [7], in the test on Mus musculus [8] and with Mus musculus [9] was “Active” each time. Moreover, the inhibition entry in the test with Mus musculus [10], in the test with Mus musculus [12], in the test on Mus musculus [13], in the test on Mus musculus [14], in the test on Adipocyte [15] and in the test on Adipocyte [16] was “Active” each time. Moreover, the inhibition entry (in the test filed under Mus musculus [18]; in [19]; in test [20]; in the test with Hepatocyte [21]) was “Active” in each case. The inhibition result in the test on Mus musculus [11] and in the test on Hepatocyte [17] was “inactive” each time.
